This note sets out measurements from ChEMBL document CHEMBL4665824, “Characterization and Discovery of a Selective Small-Molecule Modulator of Mitochondrial Complex I Targeting a Unique Binding Site” (J Med Chem, 2020).

The species named for series [1] is Mus musculus. The experiment in a line: Binding affinity to purified C57BL/6 mouse cerebral cortex mitochondrial complex 1 assessed as labelling of 13 kDa sub unit at 10 uM in presence of IQ site inhibitor rotenone incubated for 45 mins under irradiation by SDS-PAGE analysis. To be noted: Mitochondria. The method, boiled down:
(§1)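 Preincubated with DMSO or competitor 45 min at 4 °C, then photoaffinity probe added for 30 min at 4 °C. Irradiated 365 nm, 10 min on ice, then run on SDS-PAGE. Read by in-gel fluorescence (488 nm excitation), or after streptavidin pull-down by silver stain. Three independent experiments.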

Series [2] is filed under the species Mus musculus. As to the kind of experiment: Binding affinity to purified C57BL/6 mouse cerebral cortex mitochondrial complex 1 assessed as labelling of 51 kDa sub unit at 1 to 10 uM incubated for 45 mins under irradiation by SDS-PAGE analysis. To be noted: Mitochondria, dose microM 1-10, time 45.0 min. The method, boiled down:
as §1

For series [3], the species on record is Mus musculus. The experiment in a line: Binding affinity to purified C57BL/6 mouse cerebral cortex mitochondrial complex 1 assessed as labelling of 49 kDa sub unit at 10 uM in presence of FMN incubated for 45 mins under irradiation by SDS-PAGE analysis. To be noted: Mitochondria. The method in brief:
as §1

Series [4] can be described thus: Drug localization in mitochondria human MC65 cells at 3 uM incubated for 3.5 hrs by immunocytochemistry. In kind it is ADME. To be noted: mc65, 3.5 h. The method, boiled down:
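MC65 cells plated 24 h on poly-D-lysine coverslips, given 3 μM probe for 3.5 h, then MitoTracker Red (300 nM) for 30 min. Fixed in 4% formaldehyde 15 min, DAPI-stained, mounted. Imaged by confocal microscopy (63x/1.40 oil) and analysed for colocalization coefficients.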

Series [5] is filed under the species Mus musculus. The experiment in a line: Binding affinity to purified C57BL/6 mouse cerebral cortex mitochondrial complex 1 assessed as labelling of 13 kDa sub unit at 10 uM in presence of FMN incubated for 45 mins under irradiation by SDS-PAGE analysis. To be noted: Mitochondria. The method in brief:
as §1

The species entered for series [6] is Mus musculus. The experiment in a line: Binding affinity to purified C57BL/6 mouse cerebral cortex mitochondrial complex 1 assessed as labelling of 49 kDa sub unit at 10 uM in presence of NADH incubated for 45 mins under irradiation by SDS-PAGE analysis. To be noted: Mitochondria. The method in brief: as §1
Series [7] is filed under the species Mus musculus. The experiment in a line: Binding affinity to purified C57BL/6 mouse cerebral cortex mitochondrial complex 1 assessed as labelling of 49 kDa sub unit at 10 uM in presence of IQ site inhibitor rotenone incubated for 45 mins under irradiation by SDS-PAGE analysis. To be noted: Mitochondria. The method, boiled down: as §1
Series [8] is filed under the species Mus musculus. The experiment in a line: Binding affinity to purified C57BL/6 mouse cerebral cortex mitochondrial complex 1 assessed as labelling of 75 kDa sub unit at 10 uM in presence of FMN incubated for 45 mins under irradiation by SDS-PAGE analysis. To be noted: Mitochondria. The method in brief: as §1
The species entered for series [9] is Mus musculus. The experiment in a line: Binding affinity to purified C57BL/6 mouse cerebral cortex mitochondrial complex 1 assessed as labelling of 24 kDa sub unit at 1 to 10 uM incubated for 45 mins under irradiation by SDS-PAGE analysis. To be noted: Mitochondria, dose microM 1-10, time 45.0 min. The method, boiled down:
as §1

Series [10] is filed under the species Mus musculus. As to the kind of experiment: Inhibition of mitochondrial complex 1 in permeabilized mouse brain mitochondria assessed as reduction in ROS production at 1 uM incubated for 1 hr after TC removal by Amplex Red and horseradish peroxidase based assay.
The species entered for series [11] is Mus musculus. The experiment in a line: Binding affinity to purified C57BL/6 mouse cerebral cortex mitochondrial complex 1 assessed as labelling of 51 kDa sub unit at 10 uM in presence of ZCM-I-1 incubated for 45 mins under irradiation by SDS-PAGE analysis. The note with it: Mitochondria. The method, boiled down:
as §1

The species entered for series [12] is Mus musculus. As to the kind of experiment: Binding affinity to purified C57BL/6 mouse cerebral cortex mitochondrial complex 1 assessed as labelling of 13 kDa sub unit at 10 uM in presence of ZCM-I-1 incubated for 45 mins under irradiation by SDS-PAGE analysis. To be noted: Mitochondria. The method in brief:
as §1

Series [13] is filed under the species Mus musculus. The experiment in a line: Binding affinity to purified C57BL/6 mouse cerebral cortex mitochondrial complex 1 assessed as labelling of 75 kDa sub unit at 1 to 10 uM incubated for 45 mins under irradiation by SDS-PAGE analysis. To be noted: Mitochondria, dose microM 1-10, time 45.0 min. The method in brief: as §1
Series [14] is filed under the species Mus musculus. The experiment in a line: Binding affinity to purified C57BL/6 mouse cerebral cortex mitochondrial complex 1 assessed as labelling of 24 kDa sub unit at 10 uM in presence of NADH incubated for 45 mins under irradiation by SDS-PAGE analysis. The note with it: Mitochondria. The method in brief:
as §1

The species named for series [15] is Mus musculus. As to the kind of experiment: Binding affinity to purified C57BL/6 mouse cerebral cortex mitochondrial complex 1 assessed as labelling of 24 kDa sub unit at 10 uM in presence of ZCM-I-1 incubated for 45 mins under irradiation by SDS-PAGE analysis. The note with it: Mitochondria. The method, boiled down:
as §1

The species named for series [16] is Mus musculus. As to the kind of experiment: Binding affinity to purified C57BL/6 mouse cerebral cortex mitochondrial complex 1 assessed as labelling of 75 kDa sub unit at 10 uM in presence of IQ site inhibitor rotenone incubated for 45 mins under irradiation by SDS-PAGE analysis. The note with it: Mitochondria. The method in brief: as §1
For series [17], the species on record is Mus musculus. The experiment in a line: Binding affinity to purified C57BL/6 mouse cerebral cortex mitochondrial complex 1 assessed as labelling of IF site ( 49 kDa) sub unit at 10 uM in presence of ZCM-I-1 incubated for 45 mins under irradiation by SDS-PAGE analysis. To be noted: Mitochondria. The method in brief: as §1
For series [18], the species on record is Mus musculus. The experiment in a line: Binding affinity to purified C57BL/6 mouse cerebral cortex mitochondrial complex 1 assessed as labelling of 24 kDa sub unit at 10 uM in presence of IQ site inhibitor rotenone incubated for 45 mins under irradiation by SDS-PAGE analysis. The note with it: Mitochondria. The method in brief:
as §1

Series [19] is filed under the species Mus musculus. The experiment in a line: Binding affinity to purified C57BL/6 mouse cerebral cortex mitochondrial complex 1 assessed as labelling of 51 kDa sub unit at 10 uM in presence of FMN incubated for 45 mins under irradiation by SDS-PAGE analysis. To be noted: Mitochondria. The method in brief:
as §1

The species entered for series [20] is Mus musculus. As to the kind of experiment: Binding affinity to purified C57BL/6 mouse cerebral cortex mitochondrial complex 1 assessed as labelling of 13 kDa sub unit at 1 to 10 uM incubated for 45 mins under irradiation by SDS-PAGE analysis. To be noted: Mitochondria, dose microM 1-10, time 45.0 min. The method in brief:
as §1

Series [21] is filed under the species Mus musculus. As to the kind of experiment: Binding affinity to purified C57BL/6 mouse cerebral cortex mitochondrial complex 1 assessed as labelling of 13 kDa sub unit at 10 uM in presence of NADH incubated for 45 mins under irradiation by SDS-PAGE analysis. The note with it: Mitochondria. The method, boiled down:
as §1

Series [22] is filed under the species Mus musculus. As to the kind of experiment: Binding affinity to purified C57BL/6 mouse cerebral cortex mitochondrial complex 1 assessed as labelling of 51 kDa sub unit at 10 uM in presence of NADH incubated for 45 mins under irradiation by SDS-PAGE analysis. To be noted: Mitochondria. The method, boiled down:
as §1

Series [23] is filed under the species Mus musculus. As to the kind of experiment: Binding affinity to purified C57BL/6 mouse cerebral cortex mitochondrial complex 1 assessed as labelling of 75 kDa sub unit at 10 uM in presence of NADH incubated for 45 mins under irradiation by SDS-PAGE analysis. The note with it: Mitochondria. The method, boiled down: as §1
The species named for series [24] is Mus musculus. The experiment in a line: Binding affinity to purified C57BL/6 mouse cerebral cortex mitochondrial complex 1 assessed as labelling of 24 kDa sub unit at 10 uM in presence of FMN incubated for 45 mins under irradiation by SDS-PAGE analysis. The note with it: Mitochondria. The method in brief: as §1
The species named for series [25] is Mus musculus. The experiment in a line: Binding affinity to purified C57BL/6 mouse cerebral cortex mitochondrial complex 1 assessed as labelling of IF site ( 49 kDa) sub unit at 1 to 10 uM incubated for 45 mins under irradiation by SDS-PAGE analysis. The note with it: Mitochondria, dose microM 1-10, time 45.0 min. The method, boiled down: as §1
For series [26], the species on record is Mus musculus. The experiment in a line: Binding affinity to purified C57BL/6 mouse cerebral cortex mitochondrial complex 1 assessed as labelling of 51 kDa sub unit at 10 uM in presence of IQ site inhibitor rotenone incubated for 45 mins under irradiation by SDS-PAGE analysis. To be noted: Mitochondria. The method, boiled down: as §1
The nature of series [27]: Drug localization in mitochondria mouse cortical neuron at 25 uM incubated for 4 hrs by immunocytochemistry. To be noted: cortical neurone. In kind it is ADME. The method, boiled down: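 Mouse primary cortical neurons (E15.5 C57BL/6J cortex, DIV 10–12; cytarabine 1 μM from DIV 3–6) given 25 μM probe for 4 h, then Mitotracker Red CMXRos (25 nM) for 30 min. Washed by half-media exchanges with phenol-red-free medium. Imaged live by confocal microscopy, 63x/1.4 NA oil objective.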

Another series concerns MC65. As to the kind of experiment: Inhibition of mitochondrial complex 1 in human MC65 cells assessed as protective potency concentration. The format is cell-based.
The species named for series [28] is Mus musculus. The experiment in a line: Binding affinity to purified C57BL/6 mouse cerebral cortex mitochondrial complex 1 assessed as labelling of 75 kDa sub unit at 10 uM in presence of ZCM-I-1 incubated for 45 mins under irradiation by SDS-PAGE analysis. To be noted: Mitochondria. The method, boiled down:
as §1

Calls of active or inactive are those of the source. The rule behind the calls is not given here.

Regarding `COc1ccc2[nH]cc(CCNC(=O)C(CCC3(CCc4cn(CCCNc5ccc([N+](=O)[O-])c6nonc56)nn4)N=N3)C(=O)CCc3ccc(O)cc3)c2c1` (centres undefined), the outcome in the series filed under Mus musculus [1], in the series listed under Mus musculus [2], in the series filed under Mus musculus [7], in the series filed under Mus musculus [9], in the series filed under Mus musculus [13] and in the series listed under Mus musculus [16] was Active. The result in the series filed under Mus musculus [18], in the series filed under Mus musculus [20], in the series listed under Mus musculus [25] and in the series listed under Mus musculus [26] was Active. Further, the result in the series filed under Mus musculus [3], in the series filed under Mus musculus [5], in the series filed under Mus musculus [6], in the series listed under Mus musculus [8], in the series filed under Mus musculus [11] and in the series listed under Mus musculus [12] was inactive. Further, the result in the series listed under Mus musculus [14], in the series filed under Mus musculus [15], in the series filed under Mus musculus [17], in the series listed under Mus musculus [19], in the series filed under Mus musculus [21] and in the series filed under Mus musculus [22] was inactive. In addition, the outcome in the series filed under Mus musculus [23] and in the series filed under Mus musculus [24] was inactive. Further, the Drug uptake entry in [4] and in series [27] was “Active” each time. Also, in the series listed under Mus musculus [10], the inhibition result is “inactive”. For the same compound, the INH in the series with MC65 came to 96.8 nM.
Take `COc1ccc2[nH]cc(CCNC(=O)C(CCC3(CCc4cn(CCOCCOCCNC(=O)CCCCC5SCC6NC(=O)NC65)nn4)N=N3)C(=O)CCc3ccc(O)cc3)c2c1` (centres undefined): the result in the series listed under Mus musculus [11], in the series filed under Mus musculus [12], in the series filed under Mus musculus [15], in the series listed under Mus musculus [17] and in the series filed under Mus musculus [28] was inactive. The INH with MC65 is above 3 nM.
